Data reported in ChEMBL document CHEMBL5058577, “EUbOPEN Chemogenomics Library 2 (Multiplex)” (2022).

Test system: HEK-293T
Assay: Multiplex assay against HEK293T
Assay type: toxicity, cell-based
Conditions: human
Outline: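 Tubulin, mitochondrial-mass and membrane-permeability phenotypes are per cents of healthy-nucleus cells. Cells were gated by CellPathfinder machine learning into Hoechst high-intensity objects or normal cells, normal cells into healthy, pyknosed or fragmented nuclei, and pyknosed cells into mitotic or apoptotic. Before that, live cells stained at seeding with Hoechst33342, BioTracker Green Microtubule Cytoskeleton Dye, MitoTracker Red and Annexin V Alexa Fluor 680 were imaged on a CQ1 microscope at 37°C and 5% CO2 after compound addition.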

[1] = 12 h, 1 µM, compound concentration 1 uM, replicate 1
[2] = 12 h, 1 µM, compound concentration 1 uM, replicate 2
[3] = 12 h, 10 µM, compound concentration 10 uM, replicate 1
[4] = 12 h, 10 µM, compound concentration 10 uM, replicate 2
[5] = 24 h, 1 µM, compound concentration 1 uM, replicate 1
[6] = 24 h, 1 µM, compound concentration 1 uM, replicate 2
[7] = 24 h, 10 µM, compound concentration 10 uM, replicate 1
[8] = 24 h, 10 µM, compound concentration 10 uM, replicate 2
[9] = 48 h, 1 µM, compound concentration 1 uM, replicate 1
[10] = 48 h, 1 µM, compound concentration 1 uM, replicate 2
[11] = 48 h, 10 µM, compound concentration 10 uM, replicate 1
[12] = 48 h, 10 µM, compound concentration 10 uM, replicate 2

Cc1cc(NC(=O)NCCN2CCC(O)(Cc3ccccc3)CC2)c2ccccc2n1 [PALOSURAN]
Population Apoptotic (%) [1]: 36%
Population Fragmented Nuclei (%) [1]: 7%
Population Healthy Nuclei (%) [1]: 77%
Population Hoechst High Intensity Objects (%) [1]: 6%
Population Membrane Permeable-Phenotype (%) [1]: 0%
Population Mitochondria Different-Phenotype (%) [1]: 42%
Population Mitotic Cells (%) [1]: 63%
Population Normal (%) [1]: 93%
Population Pyknosed Nuclei (%) [1]: 14%
Population Tubulin-Different-Phenotype (%) [1]: 25%
Total Cell Count [1]: 373
Population Apoptotic (%) [2]: 48%
Population Fragmented Nuclei (%) [2]: 9%
Population Healthy Nuclei (%) [2]: 81%
Population Hoechst High Intensity Objects (%) [2]: 9%
Population Mitochondria Different-Phenotype (%) [2]: 57%
Population Mitotic Cells (%) [2]: 52%
Population Normal (%) [2]: 90%
Population Pyknosed Nuclei (%) [2]: 8%
Population Tubulin-Different-Phenotype (%) [2]: 26%
Total Cell Count [2]: 326
Population Apoptotic (%) [3]: 38%
Population Fragmented Nuclei (%) [3]: 5%
Population Healthy Nuclei (%) [3]: 81%
Population Hoechst High Intensity Objects (%) [3]: 8%
Population Membrane Permeable-Phenotype (%) [3]: 0%
Population Mitochondria Different-Phenotype (%) [3]: 53%
Population Mitotic Cells (%) [3]: 61%
Population Normal (%) [3]: 91%
Population Pyknosed Nuclei (%) [3]: 12%
Population Tubulin-Different-Phenotype (%) [3]: 41%
Total Cell Count [3]: 461
Population Apoptotic (%) [4]: 61%
Population Healthy Nuclei (%) [4]: 75%
Population Mitochondria Different-Phenotype (%) [4]: 76%
Population Mitotic Cells (%) [4]: 38%
Population Pyknosed Nuclei (%) [4]: 18%
Population Tubulin-Different-Phenotype (%) [4]: 42%
Total Cell Count [4]: 346
Population Apoptotic (%) [5]: 17%
Population Fragmented Nuclei (%) [5]: 9%
Population Healthy Nuclei (%) [5]: 78%
Population Hoechst High Intensity Objects (%) [5]: 6%
Population Membrane Permeable-Phenotype (%) [5]: 0%
Population Mitochondria Different-Phenotype (%) [5]: 24%
Population Mitotic Cells (%) [5]: 82%
Population Normal (%) [5]: 93%
Population Pyknosed Nuclei (%) [5]: 11%
Population Tubulin-Different-Phenotype (%) [5]: 19%
Total Cell Count [5]: 511
Population Apoptotic (%) [6]: 46%
Population Fragmented Nuclei (%) [6]: 10%
Population Healthy Nuclei (%) [6]: 76%
Population Hoechst High Intensity Objects (%) [6]: 4%
Population Mitochondria Different-Phenotype (%) [6]: 45%
Population Mitotic Cells (%) [6]: 53%
Population Normal (%) [6]: 95%
Population Pyknosed Nuclei (%) [6]: 13%
Population Tubulin-Different-Phenotype (%) [6]: 14%
Total Cell Count [6]: 343
Population Apoptotic (%) [7]: 35%
Population Fragmented Nuclei (%) [7]: 8%
Population Healthy Nuclei (%) [7]: 79%
Population Hoechst High Intensity Objects (%) [7]: 4%
Population Membrane Permeable-Phenotype (%) [7]: 0%
Population Mitochondria Different-Phenotype (%) [7]: 43%
Population Mitotic Cells (%) [7]: 64%
Population Normal (%) [7]: 95%
Population Pyknosed Nuclei (%) [7]: 11%
Population Tubulin-Different-Phenotype (%) [7]: 32%
Total Cell Count [7]: 598
Population Apoptotic (%) [8]: 51%
Population Fragmented Nuclei (%) [8]: 7%
Population Healthy Nuclei (%) [8]: 83%
Population Hoechst High Intensity Objects (%) [8]: 6%
Population Mitochondria Different-Phenotype (%) [8]: 64%
Population Mitotic Cells (%) [8]: 48%
Population Normal (%) [8]: 93%
Population Pyknosed Nuclei (%) [8]: 9%
Population Tubulin-Different-Phenotype (%) [8]: 26%
Total Cell Count [8]: 396
Population Apoptotic (%) [9]: 19%
Population Fragmented Nuclei (%) [9]: 15%
Population Healthy Nuclei (%) [9]: 79%
Population Hoechst High Intensity Objects (%) [9]: 3%
Population Membrane Permeable-Phenotype (%) [9]: 1%
Population Mitochondria Different-Phenotype (%) [9]: 16%
Population Mitotic Cells (%) [9]: 80%
Population Normal (%) [9]: 96%
Population Pyknosed Nuclei (%) [9]: 5%
Population Tubulin-Different-Phenotype (%) [9]: 12%
Total Cell Count [9]: 938
Population Apoptotic (%) [10]: 32%
Population Fragmented Nuclei (%) [10]: 13%
Population Healthy Nuclei (%) [10]: 81%
Population Membrane Permeable-Phenotype (%) [10]: 0%
Population Mitochondria Different-Phenotype (%) [10]: 24%
Population Mitotic Cells (%) [10]: 67%
Population Tubulin-Different-Phenotype (%) [10]: 15%
Total Cell Count [10]: 552
Population Apoptotic (%) [11]: 29%
Population Fragmented Nuclei (%) [11]: 15%
Population Healthy Nuclei (%) [11]: 75%
Population Hoechst High Intensity Objects (%) [11]: 5%
Population Membrane Permeable-Phenotype (%) [11]: 0%
Population Mitochondria Different-Phenotype (%) [11]: 34%
Population Mitotic Cells (%) [11]: 70%
Population Normal (%) [11]: 94%
Population Pyknosed Nuclei (%) [11]: 8%
Population Tubulin-Different-Phenotype (%) [11]: 17%
Total Cell Count [11]: 874
Population Apoptotic (%) [12]: 41%
Population Fragmented Nuclei (%) [12]: 9%
Population Healthy Nuclei (%) [12]: 84%
Population Hoechst High Intensity Objects (%) [12]: 4%
Population Mitochondria Different-Phenotype (%) [12]: 42%
Population Mitotic Cells (%) [12]: 58%
Population Normal (%) [12]: 95%
Population Pyknosed Nuclei (%) [12]: 6%
Population Tubulin-Different-Phenotype (%) [12]: 19%
Total Cell Count [12]: 570

Cc1cc(-c2ccc3c(c2)CC[C@H]3N2CC3(CCN(C(=O)Cc4cn5cc(C)sc5n4)CC3)C2)ncn1 [PF-5190457]
Population Apoptotic (%) [1]: 36%
Population Fragmented Nuclei (%) [1]: 5%
Population Healthy Nuclei (%) [1]: 83%
Population Hoechst High Intensity Objects (%) [1]: 5%
Population Membrane Permeable-Phenotype (%) [1]: 0%
Population Mitochondria Different-Phenotype (%) [1]: 40%
Population Mitotic Cells (%) [1]: 63%
Population Normal (%) [1]: 94%
Population Pyknosed Nuclei (%) [1]: 11%
Population Tubulin-Different-Phenotype (%) [1]: 25%
Total Cell Count [1]: 418
Population Apoptotic (%) [2]: 47%
Population Fragmented Nuclei (%) [2]: 8%
Population Healthy Nuclei (%) [2]: 72%
Population Hoechst High Intensity Objects (%) [2]: 10%
Population Mitochondria Different-Phenotype (%) [2]: 53%
Population Mitotic Cells (%) [2]: 52%
Population Normal (%) [2]: 89%
Population Pyknosed Nuclei (%) [2]: 19%
Population Tubulin-Different-Phenotype (%) [2]: 22%
Total Cell Count [2]: 258
Population Apoptotic (%) [3]: 40%
Population Fragmented Nuclei (%) [3]: 9%
Population Healthy Nuclei (%) [3]: 75%
Population Hoechst High Intensity Objects (%) [3]: 11%
Population Membrane Permeable-Phenotype (%) [3]: 0%
Population Mitochondria Different-Phenotype (%) [3]: 53%
Population Mitotic Cells (%) [3]: 60%
Population Normal (%) [3]: 88%
Population Pyknosed Nuclei (%) [3]: 14%
Population Tubulin-Different-Phenotype (%) [3]: 37%
Total Cell Count [3]: 455
Population Apoptotic (%) [4]: 54%
Population Fragmented Nuclei (%) [4]: 3%
Population Healthy Nuclei (%) [4]: 80%
Population Hoechst High Intensity Objects (%) [4]: 8%
Population Mitochondria Different-Phenotype (%) [4]: 70%
Population Mitotic Cells (%) [4]: 45%
Population Normal (%) [4]: 91%
Population Pyknosed Nuclei (%) [4]: 16%
Population Tubulin-Different-Phenotype (%) [4]: 40%
Total Cell Count [4]: 322
Population Apoptotic (%) [5]: 21%
Population Fragmented Nuclei (%) [5]: 8%
Population Healthy Nuclei (%) [5]: 77%
Population Hoechst High Intensity Objects (%) [5]: 2%
Population Membrane Permeable-Phenotype (%) [5]: 0%
Population Mitochondria Different-Phenotype (%) [5]: 24%
Population Mitotic Cells (%) [5]: 78%
Population Normal (%) [5]: 97%
Population Pyknosed Nuclei (%) [5]: 13%
Population Tubulin-Different-Phenotype (%) [5]: 16%
Total Cell Count [5]: 549
Population Apoptotic (%) [6]: 45%
Population Fragmented Nuclei (%) [6]: 11%
Population Healthy Nuclei (%) [6]: 78%
Population Hoechst High Intensity Objects (%) [6]: 7%
Population Membrane Permeable-Phenotype (%) [6]: 1%
Population Mitochondria Different-Phenotype (%) [6]: 35%
Population Mitotic Cells (%) [6]: 54%
Population Normal (%) [6]: 92%
Population Pyknosed Nuclei (%) [6]: 9%
Population Tubulin-Different-Phenotype (%) [6]: 11%
Total Cell Count [6]: 352
Population Apoptotic (%) [7]: 25%
Population Fragmented Nuclei (%) [7]: 10%
Population Healthy Nuclei (%) [7]: 75%
Population Hoechst High Intensity Objects (%) [7]: 5%
Population Membrane Permeable-Phenotype (%) [7]: 1%
Population Mitochondria Different-Phenotype (%) [7]: 28%
Population Mitotic Cells (%) [7]: 74%
Population Normal (%) [7]: 94%
Population Pyknosed Nuclei (%) [7]: 14%
Population Tubulin-Different-Phenotype (%) [7]: 30%
Total Cell Count [7]: 638
Population Apoptotic (%) [8]: 36%
Population Fragmented Nuclei (%) [8]: 5%
Population Healthy Nuclei (%) [8]: 81%
Population Hoechst High Intensity Objects (%) [8]: 6%
Population Membrane Permeable-Phenotype (%) [8]: 0%
Population Mitochondria Different-Phenotype (%) [8]: 51%
Population Mitotic Cells (%) [8]: 63%
Population Normal (%) [8]: 93%
Population Pyknosed Nuclei (%) [8]: 13%
Population Tubulin-Different-Phenotype (%) [8]: 23%
Total Cell Count [8]: 425
Population Apoptotic (%) [9]: 25%
Population Fragmented Nuclei (%) [9]: 14%
Population Healthy Nuclei (%) [9]: 79%
Population Hoechst High Intensity Objects (%) [9]: 1%
Population Membrane Permeable-Phenotype (%) [9]: 1%
Population Mitochondria Different-Phenotype (%) [9]: 18%
Population Mitotic Cells (%) [9]: 74%
Population Normal (%) [9]: 98%
Population Pyknosed Nuclei (%) [9]: 5%
Population Tubulin-Different-Phenotype (%) [9]: 9%
Total Cell Count [9]: 873
Population Apoptotic (%) [10]: 39%
Population Fragmented Nuclei (%) [10]: 12%
Population Healthy Nuclei (%) [10]: 80%
Population Hoechst High Intensity Objects (%) [10]: 3%
Population Mitochondria Different-Phenotype (%) [10]: 21%
Population Mitotic Cells (%) [10]: 60%
Population Normal (%) [10]: 96%
Population Pyknosed Nuclei (%) [10]: 6%
Population Tubulin-Different-Phenotype (%) [10]: 10%
Total Cell Count [10]: 531
Population Apoptotic (%) [11]: 24%
Population Fragmented Nuclei (%) [11]: 14%
Population Healthy Nuclei (%) [11]: 77%
Population Hoechst High Intensity Objects (%) [11]: 2%
Population Membrane Permeable-Phenotype (%) [11]: 0%
Population Mitochondria Different-Phenotype (%) [11]: 27%
Population Mitotic Cells (%) [11]: 76%
Population Normal (%) [11]: 97%
Population Pyknosed Nuclei (%) [11]: 8%
Population Tubulin-Different-Phenotype (%) [11]: 20%
Total Cell Count [11]: 927
Population Apoptotic (%) [12]: 46%
Population Fragmented Nuclei (%) [12]: 13%
Population Healthy Nuclei (%) [12]: 78%
Population Hoechst High Intensity Objects (%) [12]: 4%
Population Mitochondria Different-Phenotype (%) [12]: 32%
Population Mitotic Cells (%) [12]: 53%
Population Normal (%) [12]: 95%
Total Cell Count [12]: 520
